Measurements collected from several papers.
Each line is one published result; the experiments were not run side by side.
SLC10A2: Ileal sodium/bile acid cotransporter (SLC10A2, Homo sapiens, UniProt Q12908)
SETD7: Histone-lysine N-methyltransferase SETD7 (SETD7, Homo sapiens, UniProt Q8WTS6)

SMILES | target | effect on | action | technique | concentration | time | inhibition [%]
CCN(c1cc(C#CCN2CCOCC2)cc(C(=O)NCc2c(C)cc(C)[nH]c2=O)c1C)[C@H]1CC[C@H](N(C)CCOC)CC1 | Histone-lysine N-methyltransferase SETD2 (SETD2, Homo sapiens, UniProt Q9BYW2) | enzyme activity | inhibitor |  | 1 µM |  | 20
CNC(=C[N+](=O)[O-])NCCSCc1ccc(CN(C)C)o1 | SLC10A2 | transporter uptake | inhibitor | radiometric | 1 mM |  | 30.2
CN1CC(Oc2cnc(C#N)cc2-c2ccn3nc(NC(=O)C4CC4)cc3c2)C1 | Serine/threonine-protein kinase 35 (STK35, Homo sapiens, UniProt Q8TDR2) | enzyme activity | inhibitor |  | 1 µM |  | 1
O=c1c(O)cccc2c([C@H]3Oc4cc(O)cc(O)c4C[C@H]3O)cc(O)c(O)c12 | SETD7 | cell-free assay |  |  | 10 µM |  | 16
O=C(O)c1cc(=O)c2c(OCC(O)COc3cccc4oc(C(=O)O)cc(=O)c34)cccc2o1 | SLC10A2 | transporter uptake | inhibitor | radiometric | 1 mM |  | < 10
CSCCC(NC=O)C(=O)NC(C)C(=O)O (stereo not drawn) | SETD7 | cell-free assay |  |  | 10 µM |  | 7
C=C[C@H]1C[N@@]2CC[C@H]1C[C@H]2[C@H](O)c1ccnc2ccc(OC)cc12 | SLC10A2 | transporter uptake | inhibitor | radiometric | 1 mM |  | 59.9
CC(=O)N[C@H]1CSSC[C@@H](C(=O)N[C@H](Cc2c[nH]c3ccccc23)C(N)=O)NC(=O)[C@@H](Cc2ccccc2)NC(=O)[C@H](CCCNC(=N)N)NC1=O | Melanocortin receptor 5 (MC5R, Homo sapiens, UniProt P33032) | ligand displacement |  | radioligand | 10 µM | 40 min | 0
O=c1c(O)cccc2cc(O)c(O)c(O)c12 | SETD7 | cell-free assay |  |  | 10 µM |  | 27
